Measurements taken from ChEMBL document CHEMBL2021901, “Antibacterial acylphloroglucinols from Hypericum olympicum” (2012).
≈ marks a conversion by molar mass, not a printed value.

What was measured:
[1] = system: Staphylococcus aureus; assay: Antibacterial activity against Staphylococcus aureus RN4220 overexpressing MsrA macrolide efflux protein after 24 hrs; type: functional; details: RN4220, 24 h
Method in brief: (§1)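 Strains grown on nutrient agar for 24 h at 37 °C before testing. Broth microdilution MIC used an inoculum of 5 × 10⁵ CFU, prepared in normal saline (9 g/L) against a 0.5 McFarland standard. Plates were incubated at 37 °C, then MTT (5 mg/mL methanolic stock) was added for 20 min. Growth was scored by colour change.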

[2] = system: Mycolicibacterium smegmatis; assay: Antimycobacterial activity against Mycobacterium smegmatis MC2 2700 expressing Mycobacterium tuberculosis fatty acid synthase 1 gene after 72 hrs by MTT assay; type: functional; details: MC2 2700, 72 h
Method in brief: (§2)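 Mycobacteria were grown on Columbia agar with 7% defibrinated horse blood, subcultured, and incubated 72 h at 37 °C before the assay. Broth microdilution MIC used an inoculum of 5 × 10⁵ CFU in normal saline, set against a 0.5 McFarland standard. Plates were incubated at 37 °C, then MTT (5 mg/mL methanolic stock) was added for 20 min. Growth was read by colour change.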

[3] = system: Mycolicibacterium phlei; assay: Antimycobacterial activity against Mycobacterium phlei ATCC 11758 after 72 hrs by MTT assay; type: functional; details: ATCC 11758, 72 h
Method in brief: (§3)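 Mycobacterium strains were subcultured on Columbia agar with 7% defibrinated horse blood at 37 °C for 72 h before assay. The inoculum was 5 × 10⁵ CFU in normal saline (9 g/L), set against a 0.5 McFarland standard. Microtiter plates were incubated at 37 °C. MIC was read after adding MTT (5 mg/mL methanolic stock) for 20 min, with growth shown by colour change.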

[4] = system: Mycolicibacterium smegmatis; assay: Antimycobacterial activity against Mycobacterium smegmatis ATCC 14468 after 72 hrs by MTT assay; type: functional; details: ATCC 14468, 72 h; method in brief: as §2
[5] = system: Mycolicibacterium fortuitum; assay: Antimycobacterial activity against Mycobacterium fortuitum ATCC 6841 after 72 hrs by MTT assay; type: functional; details: ATCC 6841, 72 h; method in brief: as §3
[6] = system: Pseudomonas aeruginosa; assay: […] activity against Pseudomonas aeruginosa K767 after 24 hrs; type: functional; details: K767, 24 h; method in brief: as §1
[7] = system: Staphylococcus aureus; assay: Antibacterial activity against Staphylococcus aureus ATCC 25923 after 24 hrs; type: functional; details: ATCC 25923, 24 h; method in brief: as §1
[8] = system: Pseudomonas aeruginosa; assay: […] activity against Pseudomonas aeruginosa K1119 after 24 hrs; type: functional; details: K1119, 24 h; method in brief: as §1
[9] = system: Staphylococcus aureus; assay: Antibacterial activity against Staphylococcus aureus SA-1199B overexpressing NorA MDR efflux pump after 24 hrs; type: functional; method in brief: as §1
[10] = system: Salmonella typhimurium; assay: […] activity against Salmonella enterica serovar Typhimurium L354 after 24 hrs; type: functional, Salmonella enterica subsp. enterica serovar Typhimurium; details: L354, 24 h
Method in brief: (§4)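 The microdilution inoculum was 5 × 10⁵ CFU in normal saline (9 g/L), matched to a 0.5 McFarland standard. Plates were incubated at 37 °C. MTT (5 mg/mL methanolic stock) was added for 20 min, and colour change indicated growth for the MIC readout.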

[11] = system: Salmonella typhimurium; assay: […] activity against Salmonella enterica serovar Typhimurium L10 after 24 hrs; type: functional, Salmonella enterica subsp. enterica serovar Typhimurium; details: L10, 24 h; method in brief: as §4
[12] = system: Staphylococcus aureus; assay: Antibacterial activity against Staphylococcus aureus EMRSA-15 after 24 hrs; type: functional; details: EMRSA-15, 24 h; method in brief: as §1
[13] = system: Staphylococcus aureus; assay: Antibacterial activity against Staphylococcus aureus XU212 overexpressing TetK tetracycline efflux pump after 24 hrs; type: functional; details: XU212, 24 h; method in brief: as §1
[14] = system: Staphylococcus aureus; assay: Antibacterial activity against Staphylococcus aureus EMRSA-16 after 24 hrs; type: functional; details: EMRSA-16, 24 h; method in brief: as §1

| SMILES | MIC [1] | MIC [2] [µM] | MIC [3] [µM] | MIC [4] [µM] | MIC [5] [µM] | MIC [6] [µM] | MIC [7] | MIC [8] [µM] | MIC [9] | MIC [10] [µM] | MIC [11] [µM] | MIC [12] | MIC [13] | MIC [14] |
| --- | --- | --- | --- | --- | --- | --- | --- | --- | --- | --- | --- | --- | --- | --- |
| CC[C@H]1OC(=O)[C@H](C)[C@@H](O[C@H]2C[C@@](C)(OC)[C@@H](O)[C@H](C)O2)[C@H](C)[C@@H](O[C@@H]2O[C@H](C)C[C@H](N(C)C)[C@H]2O)[C@](C)(O)C[C@@H](C)C(=O)[C@H](C)[C@@H](O)[C@]1(C)O [ERYTHROMYCIN] | 349 µM | – | – | – | – | – | – | – | – | – | – | – | – | – |
| CC[C@@H](CO)NCCN[C@@H](CC)CO [ETHAMBUTOL] | – | 2.4 (≈ 0.49 µg/mL) | 2.4 (≈ 0.49 µg/mL) | 2.4 (≈ 0.49 µg/mL) | 2.4 (≈ 0.49 µg/mL) | – | – | – | – | – | – | – | – | – |
| NNC(=O)c1ccncc1 [ISONIAZID] | – | 14.6 (≈ 2 µg/mL) | 14.6 (≈ 2 µg/mL) | 14.6 (≈ 2 µg/mL) | 29.2 (≈ 4 µg/mL) | – | – | – | – | – | – | – | – | – |
| CCn1cc(C(=O)O)c(=O)c2cc(F)c(N3CCNCC3)cc21 [NORFLOXACIN] | – | – | – | – | – | 6.2 (≈ 1.98 µg/mL) | 3.1 µM | 6.2 (≈ 1.98 µg/mL) | 100 µM | – | – | – | – | – |
| CC[C@H](C)C(=O)c1c(O)cc(O)cc1OC/C=C(\C)CCC=C(C)C [OLYMPICIN A] | 2.9 µM | 11.6 (≈ 4.02 µg/mL) | 11.6 (≈ 4.02 µg/mL) | 11.6 (≈ 4.02 µg/mL) | 23.2 (≈ 8.04 µg/mL) | > 1000 | 2.9 µM | > 1000 | 2.9 µM | > 1000 | > 1000 | 1.45 µM | 2.9 µM | 2.9 µM |
| CC[C@H](C)C(=O)c1c(O)cc(O)cc1OC/C=C(\C)C/C=C/C(C)(C)O [OLYMPICIN B] | 64 µg/mL | – | – | – | – | – | 64 µg/mL | – | 64 µg/mL | – | – | 64 µg/mL | 64 µg/mL | 64 µg/mL |
| C=C(C)C(O)CC/C(C)=C/COc1cc(O)cc(O)c1C(=O)C(C)CC (stereo unspecified) [OLYMPICIN C] | 64 µg/mL | – | – | – | – | – | 64 µg/mL | – | 64 µg/mL | – | – | 64 µg/mL | 64 µg/mL | 64 µg/mL |
| C=C(C)C(CC/C(C)=C/COc1cc(O)cc(O)c1C(=O)C(C)CC)OO (stereo unspecified) [OLYMPICIN D] | 64 µg/mL | – | – | – | – | – | 64 µg/mL | – | 64 µg/mL | – | – | 64 µg/mL | 64 µg/mL | 64 µg/mL |
| CCC(C)C(=O)c1c(O)cc(O)cc1OC/C=C(\C)CCC1OC1(C)C (stereo unspecified) [OLYMPICIN E] | 64 µg/mL | – | – | – | – | – | 64 µg/mL | – | 64 µg/mL | – | – | 64 µg/mL | 64 µg/mL | 64 µg/mL |
| Cc1onc(-c2ccccc2)c1C(=O)N[C@@H]1C(=O)N2[C@@H]1SC(C)(C)[C@@H]2C(=O)O [OXACILLIN] | – | – | – | – | – | – | – | – | – | – | – | 79 µM | – | 1280 µM |
| CN(C)[C@@H]1C(O)=C(C(N)=O)C(=O)[C@@]2(O)C(O)=C3C(=O)c4c(O)cccc4[C@@](C)(O)[C@H]3C[C@@H]12 [TETRACYCLINE] | – | – | – | – | – | – | – | – | – | 2.3 (≈ 1.02 µg/mL) | 2.3 (≈ 1.02 µg/mL) | – | 288 µM | – |
